# Only a selection was taken, and hits are over-represented in it overall.
# Lmaj promast = Leishmania major promastigote growth inhibition, primary screen; 200,000 compounds, 9% hits; AID 1063, 2008; Leishmania major promastigotes, resazurin fluorescence viability; inhibition, % at 10 µM; in the data active = inhibition above about 50%;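 note: promastigotes grown with compound for 44 hours at 28 °C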
# MDM2 E3 inh = MDM2-luciferase reporter signal enhancers, primary screen, MDM2 E3 ligase inhibitor project, cell-based, luminescence, 1536-well; E3 ubiquitin-protein ligase Mdm2 (Homo sapiens), Q00987; cell-based MDM2 ubiquitination luciferase reporter, 2 h; 0 = plate control, 100 = twice control, blank-subtracted; signal enhancement, % at 5 µM; 210,000 compounds, 0.11% hits;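 active = signal enhancement of 30% or more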;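 note: luminescence tracks abundance of the self-degrading MDM2-luciferase fusion protein; higher signal means inhibition of MDM2 E3 ligase activity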
# Target sequence (Q00987 whole entry, looked up, the tested form may be a part): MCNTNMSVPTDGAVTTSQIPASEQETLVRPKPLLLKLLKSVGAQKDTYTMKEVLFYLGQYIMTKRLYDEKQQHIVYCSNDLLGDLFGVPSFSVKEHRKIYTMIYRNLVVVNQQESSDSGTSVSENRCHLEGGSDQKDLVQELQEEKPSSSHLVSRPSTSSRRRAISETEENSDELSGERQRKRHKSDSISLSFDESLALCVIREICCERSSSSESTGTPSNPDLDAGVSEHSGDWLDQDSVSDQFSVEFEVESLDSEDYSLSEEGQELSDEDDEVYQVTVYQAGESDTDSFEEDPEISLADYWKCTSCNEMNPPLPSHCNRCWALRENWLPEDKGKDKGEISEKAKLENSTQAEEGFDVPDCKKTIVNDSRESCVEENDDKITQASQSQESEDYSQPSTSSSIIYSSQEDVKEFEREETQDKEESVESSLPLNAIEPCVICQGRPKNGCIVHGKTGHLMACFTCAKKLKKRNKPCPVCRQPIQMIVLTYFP
#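 test system = mammalian cells stably expressing self-ubiquitinating, self-degrading MDM2 E3–luciferase fusion | quantity = 2000 cells/well | incubation = cell settling 4 h, compound treatment 2 h, both 37 °C | signal = luminescence with SteadyLite reagent, 15 min at room temperature | evaluation = % enhancement relative to plate controls after blank subtraction | benchmarks = plate controls and plate blanks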
# S1P3 antag = S1P3 receptor antagonists, primary screen, cell-based. CHO S1P3 NFAT-BLA reporter, FRET fluorescence, antagonist mode. inhibition, % at 4.98 µM. 170,000 compounds, 0.27% hits. AID 485, 2006;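 active = inhibition above the plate cutoff, the mean inhibition of test wells on that plate plus 3 SD, cut at about 28% in these data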;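 note: cells challenged with S1P at its EC80 of 0.8 µM; blue over green emission ratio from cleaved BLA substrate after 4 h stimulation; 0% = S1P-stimulated wells and 100% = unstimulated DMSO-only wells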
# S1P4 ag = S1P4 receptor agonists, primary screen, cell-based | Sphingosine 1-phosphate receptor 4 (Homo sapiens), O95977 | S1P4-expressing cell line, agonist reporter assay | activation, % at 4.98 µM | 220,000 compounds, 0.35% hits; in the data active = activation above about 11%;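 note: 0% = DMSO vehicle and 100% = reference agonist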
# S1P4 antagonist = S1P4 receptor antagonists, primary screen, cell-based; Sphingosine 1-phosphate receptor 4 (Homo sapiens), O95977; S1P4-expressing cells, antagonist mode, reporter read-out; inhibition, % at 4.98 µM; 220,000 compounds, 0.26% hits; AID 1510, 2009; in the data active = inhibition above about 29%;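 note: 0% = wells stimulated with agonist and 100% = vehicle wells without agonist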
# * marks the source's active call; other numbers are inactive results; nt = no result shown.
SMILES,Lmaj promast,MDM2 E3 inh,S1P3 antag,S1P4 ag,S1P4 antagonist
O=C(N=Nc1c(O)[nH]c2ccc(Cl)cc12)c1cc(-c2cccs2)nc2ccccc12,52*,-11,-6,1,-14
CC(Cc1cccs1)NC(=S)Nc1ccc(Cl)cc1 (stereo not given),11,-3,4,1,-3
COc1cc2c(cc1OC)CC(=O)NC=C2,-1,4,-3,0,-1
COc1ccc(/C=C2\SC(=O)N(CCNC(=O)C3CCN(S(=O)(=O)c4cccs4)CC3)C2=O)cc1,64*,-8,-3,-1,11
c1ccc(CC(Nc2ccccn2)c2ccccc2)cc1 (stereo not given),43,-3,8,0,7
CCOC(=O)N1CCC(n2c(SCC(=O)NCCC3=CCCCC3)nc3ccccc3c2=O)CC1,70*,-13,nt,1,6
Cc1ccn2c(Nc3ccc4c(c3)OCO4)c(-c3ccccn3)nc2c1,100*,-2,-3,0,-2
CCOc1ccc(OCC)c(NC(=O)Cn2c(C)nc3ccccc3c2=O)c1,40,-7,-8,-1,-3
COCCCNc1nc(-c2ccncc2)nc2ccccc12,30,-14,nt,1,-7
c1ccc(Cn2c(-c3ccco3)nc3nc4ccccc4nc32)cc1,8,-8,0,0,-20
O=C(c1ccccc1)c1ccc(OCCCN2CCCC2)cc1,99*,-13,3,-1,-12
Cc1ccccc1CNC(=O)CN(c1cccc([N+](=O)[O-])c1)S(C)(=O)=O,-10,2,-14,0,-4
O=C(CCN1CCN(c2ccccc2)CC1)N/N=C/c1ccccc1O,98*,-12,-4,-1,-17
N#C/C(=C\c1ccc(N2CCCC2)c([N+](=O)[O-])c1)c1nc2ccccc2[nH]1,6,-14,nt,4,-5
COc1cc(OC)c(C2=Nc3ccc(Br)cc3C(c3ccccc3)N2CC(=O)NN)cc1OC (stereo not given),4,-17,-26,0,1
CCN1CCCC1CNCC(O)COc1ccc(C(C)(C)C)cc1C (stereo not given),86*,-5,-7,0,12
CCOc1ccc(C(=O)/C=C/c2cn(CN3CCN(C)CC3)c3ccccc23)cc1,1,-11,nt,3,11
O=C(Nc1ncccc1O)c1cccc(S(=O)(=O)N2CCc3ccccc32)c1,-8,-10,6,1,0
CC(C)CC(NC(=O)OC(C)(C)C)c1cn([C@@H](Cc2ccc(O)cc2)C(=O)N2CCN(C(=O)OC(C)(C)C)CC2)nn1 (stereo not given in full),0,nt,12,-1,-13
O=[N+]([O-])c1ccc(Sc2nnnn2-c2ccccc2)nc1,82*,-17,-9,1,-5
COc1ccc(N(C(=O)/C=C/C(=O)Nc2cc(C)on2)C(C(=O)NC2CCCC2)c2ccccc2C)cc1 (stereo not given),97*,-17,-28,-4,5
CCC(C)(C)C(=O)Nc1ncc(S(=O)(=O)c2ccc([N+](=O)[O-])cc2)s1,81*,-13,nt,0,-10
CC(C)COP(=O)(OCC(C)C)C(Nc1ccccc1)c1ccccc1 (stereo not given),nt,-14,17,1,6
Cc1cc2ncn(C(=O)N3CCC(C)CC3)c2cc1C,1,38*,nt,-1,-17
C=CCn1c(SCC(=O)Nc2ncc(Cc3cc(C(F)(F)F)ccc3Cl)s2)nnc1-c1ccncc1,-6,-12,nt,3,-17
SMILES,Lmaj promast,MDM2 E3 inh,S1P3 antag,S1P4 ag,S1P4 antagonist
Cc1ccc(S(=O)(=O)Nc2ccnc(-c3cccnc3)n2)cc1,1,-22,-20,-1,-1
COc1ccc(C(=O)NC(=S)NCc2ccco2)cc1,nt,-8,-13,-1,-8
COc1ccc(-n2c(=O)c(CCC(=O)N(C)Cc3ccccc3C)nc3ccccc32)cc1,66*,-12,4,0,-8
CCOc1ccc(C(=O)c2ccncc2)cc1,-6,2,20,1,-8
COc1ccc(-c2nnc(-c3cc4ccccc4oc3=O)o2)cc1,5,nt,nt,-1,-5
CSc1ccccc1C(=O)C1CCCN(Cc2c(C)n(C)n(-c3ccccc3)c2=O)C1 (stereo not given),6,-4,7,1,11
CCCN(CC(=O)Nc1cc(Cl)cc(Cl)c1)CC(=O)Nc1ccc(F)c(F)c1F,63*,-5,6,-1,6
Cn1c(SCC(=O)N2c3ccccc3CCc3ccccc32)nnc1-c1cc2ccccc2cc1O,98*,-10,-14,0,-17
COc1ccc(CC2(CO)CCN(S(=O)(=O)c3sccc3C)CC2)cc1,9,-15,1,1,0
Cc1sc(NC(=S)NC(=O)C2CCCCC2)c(C(N)=O)c1C,63*,-5,-6,1,6
O=C(NCCc1ccccc1)C1CCN(Cc2ccccc2F)CC1,71*,-7,-11,6,-16
Cc1cc(C)c2c(CC(=O)Nc3nccs3)coc2c1,-4,14,21,0,-7
COc1ccc(NC(=O)Nc2ccon2)c(OC)c1,-4,-13,4,0,6
CN1C(=O)C2(Oc3ccccc3C3CC(c4ccccc4)=NN32)c2ccccc21 (stereo not given),21,-2,nt,-2,11
Nc1ncncc1-c1ccc([N+](=O)[O-])cc1,-3,-23,nt,2,-6
O=C(/C=C/c1ccccc1)NNc1ccc(Cl)cc1,99*,-14,2,-1,-7
Cn1cc(Cl)c(C(=O)N2CCN(c3ncccn3)CC2)n1,-2,-12,0,0,-17
O=c1c(Cc2c(F)cccc2Cl)c(O)ccn1C1CC1,6,0,-17,-1,-2
CCOc1ccc(/C=N/NC(=O)c2[nH]ncc2Br)c(O)c1,99*,-55,15,1,9
COc1ccc(-n2c(COc3ccccc3)nnc2SCc2ccc(C#N)cc2)cc1,100*,4,-41,0,-18
NC(=O)CC[C@@H]1NC(=O)[C@@H]2CCCN2C(=O)c2cc([N+](=O)[O-])cc(I)c2NCCC[C@@H](C(N)=O)NC1=O,-7,nt,2,1,1
CCOC(=O)NC(=O)C(=CNc1ccc(C)cc1)C(=O)NC(=O)OCC,28,-14,-6,0,4
NNc1nc2c(Cl)ccc(Cl)c2s1,98*,-4,-1,0,-25
COc1ccc(O[C@H]2C=C[C@@H](c3ccccc3)O[C@@H]2CO/N=C(\C)CCN2CCc3nc(-c4ccccc4)c(-c4ccccc4)cc3C2)cc1,7,nt,9,1,12
CCC(=O)OCc1c(C(F)(F)F)nn(C)c1Sc1ccc(Cl)cc1,-2,9,nt,4,-5

# Screening data as filed in PubChem BioAssay.
